In ChEMBL document CHEMBL4014301, “Design, synthesis and evaluation of 4-substituted anthra[2,1-c][1,2,5]thiadiazole-6,11-dione derivatives as novel non-camptothecin topoisomerase I inhibitors” (Bioorg Med Chem Lett, 2017):
Converted amounts (≈) assume the structure as drawn. The source made the active and inactive calls. The rule behind the calls is not given here.

How the values were obtained:
[1] = test system: A549; experiment: Antiproliferative activity against human A549 cells after 72 hrs by MTT assay; assay type: functional, cell-based
[2] = test system: HCT-116; experiment: Antiproliferative activity against human HCT116 cells after 72 hrs by MTT assay; assay type: functional, cell-based
[3] = test system: ZR-75-30; experiment: Antiproliferative activity against human ZR-7530 cells after 72 hrs by MTT assay; assay type: functional, cell-based
[4] = molecular target: T1, DNA topoisomerase 1 (Homo sapiens) (UniProt P11387); experiment: Inhibition of DNA topoisomerase 1 (unknown origin) assessed as reduction in supercoiled pBR322 plasmid DNA relaxation at 100 uM after 15 mins by ethidium bromide staining based agarose gel electrophoresis
T1 sequence (whole entry): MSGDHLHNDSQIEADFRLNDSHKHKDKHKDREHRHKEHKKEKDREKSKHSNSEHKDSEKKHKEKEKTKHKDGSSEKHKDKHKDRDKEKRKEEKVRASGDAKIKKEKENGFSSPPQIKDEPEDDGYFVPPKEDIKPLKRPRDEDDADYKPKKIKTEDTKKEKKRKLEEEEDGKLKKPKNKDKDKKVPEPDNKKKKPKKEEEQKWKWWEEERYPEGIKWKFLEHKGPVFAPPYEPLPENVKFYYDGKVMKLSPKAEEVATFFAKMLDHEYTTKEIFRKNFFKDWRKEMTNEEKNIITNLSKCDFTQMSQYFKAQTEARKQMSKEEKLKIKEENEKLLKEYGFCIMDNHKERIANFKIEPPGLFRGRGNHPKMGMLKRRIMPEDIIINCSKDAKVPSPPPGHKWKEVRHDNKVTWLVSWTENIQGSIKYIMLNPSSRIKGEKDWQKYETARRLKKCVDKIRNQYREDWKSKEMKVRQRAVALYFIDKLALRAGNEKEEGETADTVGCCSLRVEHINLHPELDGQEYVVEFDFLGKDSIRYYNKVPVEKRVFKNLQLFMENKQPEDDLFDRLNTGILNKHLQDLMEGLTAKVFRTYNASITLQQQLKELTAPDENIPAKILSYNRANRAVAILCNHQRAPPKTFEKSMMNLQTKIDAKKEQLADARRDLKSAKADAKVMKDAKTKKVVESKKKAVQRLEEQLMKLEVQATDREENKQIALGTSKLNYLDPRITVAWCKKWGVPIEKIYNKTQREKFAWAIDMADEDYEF
Procedure, shortened: (§1)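 Supercoiled pBR322 plasmid incubated with Top1, with or without compound at 1, 10 and 100 µM. Relaxation inhibition read from agarose gel bands.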

[5] = molecular target: T1, DNA topoisomerase 1 (Homo sapiens); experiment: Inhibition of DNA topoisomerase-1 (unknown origin) mediated DNA relaxation assessed as DNA intercalation at 100 uM using supercoiled pBR322 plasmid DNA as substrate after 60 mins by ethidium bromide staining based agarose gel electrophoresis
Procedure, shortened: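 Unwinding assay with excess Top1 acting on supercoiled pBR322 in the presence of compound at 100 µM. Ethidium bromide at 1 µg/mL used as intercalator reference. Compound removed by phenol extraction after relaxation. Nicked, relaxed and supercoiled forms resolved on gel.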

[6] = Solubility of the compound; assay type: physicochemical
[7] = molecular target: T1, DNA topoisomerase 1 (Homo sapiens); experiment: Inhibition of DNA topoisomerase-1 (unknown origin) mediated DNA relaxation assessed as DNA intercalation at 1 ug/ml using supercoiled pBR322 plasmid DNA as substrate after 60 mins by ethidium bromide staining based agarose gel electrophoresis
Procedure, shortened: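 Top1 unwinding assay for DNA intercalation: supercoiled pBR322 plasmid treated with excess Top1 in presence of compounds (100 µM), with ethidium bromide (1 µg/mL) as intercalator control; compounds removed by phenol extraction after relaxation. Nicked, relaxed and supercoiled DNA forms resolved on gel.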

[8] = test system: HCT-116; experiment: Cell cycle arrest in human HCT116 cells assessed as accumulation at G2 phase at 5 uM after 12 hrs by propidium iodide staining-based flow cytometry (reference value: 19%); assay type: functional
[9] = test system: HCT-116; experiment: Cell cycle arrest in human HCT116 cells assessed as accumulation at G2 phase at 5 uM after 36 hrs by propidium iodide staining-based flow cytometry (reference value: 21%); assay type: functional
[10] = molecular target: T1, DNA topoisomerase 1 (Homo sapiens); experiment: Inhibition of DNA topoisomerase 1 (unknown origin) assessed as reduction in supercoiled pBR322 plasmid DNA relaxation after 15 mins by ethidium bromide staining based agarose gel electrophoresis; procedure, shortened: as §1
[11] = molecular target: T1, DNA topoisomerase 1 (Homo sapiens); experiment: Inhibition of DNA topoisomerase 1 (unknown origin) assessed as reduction in supercoiled pBR322 plasmid DNA relaxation at 1 uM after 15 mins by ethidium bromide staining based agarose gel electrophoresis; procedure, shortened: as §1

| Compound | IC50 ([1]; Homo sapiens, A549, 72 h) [µM] | IC50 ([2]; Homo sapiens, HCT-116, 72 h) [µM] | IC50 ([3]; Homo sapiens, ZR-75-30, 72 h) [µM] | inhibition [4] | further results |
| --- | --- | --- | --- | --- | --- |
| O=C1c2ccccc2C(=O)c2c1cc(S(=O)(=O)c1cccs1)c1nsnc21 | > 100 | 1.5 | 24 | Active | inhibition [5]: inactive |
| Cc1ccc(S(=O)(=O)c2cc3c(c4nsnc24)C(=O)c2ccccc2C3=O)cc1 | 50 | 84 | 90 |  | solubility [6]: 0.14 µg/mL (≈ 0.333 µM) |
| CC(C)Nc1cc2c(c3nsnc13)C(=O)c1ccccc1C2=O | 6.7 | 7 | 3 | Active |  |
| CC(C)CNc1cc2c(c3nsnc13)C(=O)c1ccccc1C2=O |  |  |  | Active | IC50 ([1]; a549): > 100 µM; IC50 ([2]; hct-116): 6.3 µM; IC50 ([3]; zr-75-30): 3.1 µM |
| O=C1c2ccccc2C(=O)c2c1cc(Sc1ccc3ccccc3c1)c1nsnc21 | > 100 | > 100 | > 100 | Active |  |
| O=C1c2ccccc2C(=O)c2c1cc(S(=O)(=O)c1ccc3ccccc3c1)c1nsnc21 | > 100 | 6.7 | 23 | Active |  |
| CC[n+]1c(-c2ccccc2)c2cc(N)ccc2c2ccc(N)cc21 |  |  |  |  | inhibition [7]: Active |
| CN1CCN(c2cc3c(c4nsnc24)C(=O)c2ccccc2C3=O)CC1 | 14 | 3.3 | 2.7 | Active |  |
| O=C1c2ccccc2C(=O)c2c1cc(S(=O)(=O)Cc1ccccc1Cl)c1nsnc21 | > 100 | 11 | > 100 | Active |  |
| O=C1c2ccccc2C(=O)c2c1cc(SCc1ccccc1Cl)c1nsnc21 | > 100 | > 100 | > 100 | Active |  |
| O=C1c2ccccc2C(=O)c2c1cc(Sc1cccs1)c1nsnc21 | > 100 | > 100 | > 100 | Active | inhibition [5]: inactive |
| CC(=O)N1CCN(c2cc3c(c4nsnc24)C(=O)c2ccccc2C3=O)CC1 | 17 | 0.52 | 0.42 | Active | inhibition [5]: Active; solubility [6]: 7.98 µg/mL (≈ 20.3 µM); Activity [8]: 34%; Activity [9]: 56%; inhibition [10]: Dose-dependent effect; inhibition [11]: Active |
